Active and inactive are the calls of the source. The calls are words filed in the database; no cut-off is given here.
What was measured:
[1] = biological target: T1, Proto-oncogene tyrosine-protein kinase Src (Homo sapiens, UniProt P12931); assay: Inhibition of c-SRC assessed as residual activity using KVEKIGEGYYGVVYK as peptide substrate after 20 mins by scintillation counting
How it was run: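 Radiometric kinase assay: Src kinase ([…] stock diluted to 200 nM in kinase buffer) with peptide substrate (370 µM stock) and inhibitor from 10% DMSO dilution, in buffer with MgCl2, EDTA, DTT; started with 40 µM ATP plus 33P-γ-ATP, 20 min at 30 °C; stopped with 0.85% orthophosphoric acid, phosphocellulose filter capture, scintillation count. IC50 from sigmoidal variable-slope fit of mean data, at least two determinations; DMSO negative control.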

[2] = biological target: T1, Proto-oncogene tyrosine-protein kinase Src; assay: Inhibition of c-SRC in human HCT116 cells assessed as phosphorylated FAK level after 5 hrs by Western blot assay; type: cell-based; conditions: HCT-116
How it was run: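 HCT116 colon carcinoma cells seeded overnight, serum-starved, treated with inhibitors 5 h at 3 and 10 µM final; lysed in 2X Laemmli buffer, gradient SDS-PAGE, PVDF transfer. Phospho-FAK by anti-pTyr861, total FAK on separate blot; ratio by film densitometry.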

[3] = biological target: T1, Proto-oncogene tyrosine-protein kinase Src; assay: Inhibition of c-SRC in EGF-stimulated human A431 cells assessed as phosphorylated STAT3 level by Western blot assay; type: cell-based; conditions: A-431
How it was run: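 A431 epidermoid carcinoma cells starved overnight, stimulated 10 min with EGF (100 ng/ml), lysed in 2X Laemmli buffer; phospho-STAT3 detected with anti-pTyr705 antibody, total STAT3 on a separate blot; pSTAT3/total STAT3 ratio by densitometry of X-ray films. DMSO with EGF set as 100% phosphorylation; 4-anilinoquinoline-3-carbonitrile positive control.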

Fibroblast = assay: Antitumor activity against Src-transformed fibroblasts xenograft model assessed as tumor growth inhibition at 50 mg/kg, ip after 7 days; type: functional, organism-based; parameters: dose 50 mg/kg
[4] = biological target: T1, Proto-oncogene tyrosine-protein kinase Src

T1 sequence (P12931 2-536 limits assumed): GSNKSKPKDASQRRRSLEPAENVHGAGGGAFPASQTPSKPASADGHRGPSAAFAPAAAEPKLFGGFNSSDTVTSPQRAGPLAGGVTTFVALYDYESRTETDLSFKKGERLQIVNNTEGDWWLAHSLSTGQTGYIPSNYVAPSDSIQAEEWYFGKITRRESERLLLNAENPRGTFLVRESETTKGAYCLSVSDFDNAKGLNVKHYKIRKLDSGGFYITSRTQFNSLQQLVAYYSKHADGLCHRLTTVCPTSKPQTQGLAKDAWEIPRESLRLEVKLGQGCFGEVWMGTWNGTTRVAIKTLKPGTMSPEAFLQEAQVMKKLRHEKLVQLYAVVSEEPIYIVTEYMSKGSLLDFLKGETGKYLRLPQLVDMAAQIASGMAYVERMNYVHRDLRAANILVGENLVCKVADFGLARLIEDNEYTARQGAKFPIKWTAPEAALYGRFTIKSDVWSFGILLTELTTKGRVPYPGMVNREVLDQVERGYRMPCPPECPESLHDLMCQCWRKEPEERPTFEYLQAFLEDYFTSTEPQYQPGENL

Row | IC50 [1] [nM] | Activity [2] [µM] | SMILES | other results
1 | 246 | 10 | Cc1cc(NCCN(C)C)nc2sc(C(=O)N/N=C/c3cccn3C)c(N)c12 | –
2 | 269 | – | Cc1cc(C)c2c(N)c(C(=O)N/N=C/c3cccc4ccccc34)sc2n1 | Activity [3]: 10 µM
3 | 2080 | – | CCCc1cc2c(N)c(C(=O)N/N=C/c3cccn3C)sc2nc1NCCN(C)C | –
4 | 40 | 3 | CN(C)CCNc1cc(Cc2ccccc2)c2c(N)c(C(=O)N/N=C/c3cccn3C)sc2n1 | –
5 | 32 | 3 | CN(C)CCNc1cc(-c2ccccc2)c2c(N)c(C(=O)N/N=C/c3cncn3C)sc2n1 | –
6 | 1300 | – | Cn1cncc1/C=N/NC(=O)c1sc2ncccc2c1N | –
7 | 68 | 3 | CN(C)CCNc1cc(-c2ccccc2)c2c(N)c(C(=O)N/N=C/c3cccn3C)sc2n1 | –
8 | 63 | 10 | CCCc1cc(NCCN(C)C)nc2sc(C(=O)N/N=C/c3cccn3C)c(N)c12 | –
9 | 107 | 3 | CN(C)CCNc1cc(-c2ccccc2)c2c(N)c(C(=O)N/N=C/c3cccc4ccccc34)sc2n1 | –
10 | 230 | > 10 | Cc1cc(NCCN(C)C)nc2sc(C(=O)N/N=C/c3cccc4ccccc34)c(N)c12 | –
11 | 3870 | – | CN(C)CCNc1nc2sc(C(=O)N/N=C/c3cccn3C)c(N)c2cc1Cc1ccccc1 | –
12 | 840 | – | Cc1cc(C)c2c(N)c(C(=O)N/N=C/c3cccn3C)sc2n1 | –
13 | > 10000 | – | Cc1cc(C)c2c(N)c(C(=O)N/N=C/c3cccn3CCN(C)C)sc2n1 | –
14 | 769 | – | Cc1cc(C)c2c(N)c(C(=O)N/N=C/c3cncn3C)sc2n1 | Activity [3]: > 10 µM
15 | 330 | > 10 | Cc1cc(C(F)(F)F)nc2sc(C(=O)N/N=C/c3cncn3C)c(N)c12 | –
16 | – | – | COc1cc(Nc2c(C#N)cnc3cc4cc(OCCN5CCOCC5)c(OC)cc4cc23)c(Cl)cc1Cl | Activity (Fibroblast): Active
17 | – | – | O=C(Cc1ccc(-c2ccc(OCCN3CCOCC3)cc2)cn1)NCc1ccccc1 [TIRBANIBULIN] | IC50 [4]: 20 nM
18 | 1340 | – | Cc1cc(C(F)(F)F)nc2sc(C(=O)N/N=C/c3cccc4ccccc34)c(N)c12 | –
19 | > 10000 | – | Nc1c(C(=O)N/N=C/c2cccc3ccccc23)sc2ncccc12 | –
